Measured values pooled from the literature.
Read-out: enzyme activity
Mode: inhibitor
CDK5 with p25: Cyclin-dependent kinase 5, with p25 (CDK5, Homo sapiens, UniProt Q00535)
CDK5 with p35: Cyclin-dependent kinase 5, with p35 (CDK5, Homo sapiens, UniProt Q00535)

| SMILES | target | test | conditions | remaining activity |
| --- | --- | --- | --- | --- |
| CCCOc1ccc(OC)c(F)c1C(=O)c1ccc(C(=O)N[C@@H]2CNC[C@H]2NC(=O)c2ccc3[nH]ncc3c2)cc1 | CDK5 with p25 |  | 50 nM | 114% |
| Cc1sc(C(=O)NC2COC2)cc1-n1cc(NC(=O)Nc2c(F)cccc2Cl)cn1 | CDK5 with p25 |  | 10 µM | 97.6% |
| COc1cc(Cl)c(C(=O)N[C@@H](CN[C@H]2CC[C@@H](N)CC2)Cc2ccc(C#N)cc2)cc1-c1ccc(CN[C@H](C)c2ccc(C)cc2)o1 | CDK5 with p25 |  | 1 µM | 102% |
| Cc1cnc(NC2CCOCC2)nc1-n1cnc(C(=O)NC(CN)c2cc(F)cc(Cl)c2)c1 (stereo not shown) | CDK5 with p35 | radiometric | 1 µM | 4% |
| CC[C@H](C)[C@H](NC(=O)[C@H](CCC(N)=O)NC(=O)[C@H](CC(C)C)NC(=O)[C@H](CCSC)NC(=O)[C@H](CCCCN)NC(=O)[C@H](CO)NC(=O)[C@H](CO)NC(=O)[C@H](CCSC)NC(=O)[C@H](CC(C)C)NC(=O)[C@H](CC(N)=O)NC(=O)[C@@H](NC(=O)[C@@H](NC(=O)[C@H](CO)NC(=O)[C@H](CC(C)C)NC(=O)[C@H](CS)NC(=O)[C@H](CCCNC(=N)N)NC(=O)[C@H](CC(=O)O)NC(=O)[C@H](Cc1c[nH]c2ccccc12)NC(=O)[C@H](Cc1ccccc1)NC(=O)[C@H](C)NC(=O)[C@H](CCC(=O)O)NC(=O)[C@@H](N)CCCCN)C(C)C)[C@@H](C)CC)C(=O)N[C@@H](CC(N)=O)C(=O)N[C@@H](C)C(=O)O | CDK5 with p25 | radiometric | 500 µM, 20 min | 28% |
| CC(C)(O)[C@H]1CC[C@H](Nc2ccc3ncc(-c4cccc(C(F)(F)F)c4)n3n2)CC1 | CDK5 with p35 |  | 1 µM | 97.7% |
| O=C(Nc1cnn(-c2csc(C(=O)NC3COC3)c2)c1)Nc1ccccc1Cl | CDK5 with p25 |  | 5 µM | 101% |
| CC(C)(C)c1nc(-c2cccc(NS(=O)(=O)c3c(F)cccc3F)c2F)c(-c2ccnc(N)n2)s1 | CDK5 with p35 | radiometric | 1 µM | 82% |
| O=C(Nc1cnn(-c2csc(C(=O)NC3COC3)c2)c1)Nc1c(F)cccc1Cl | CDK5 with p25 |  | 5 µM | 88.2% |
| CCN(CC)c1ccc(C2=NNC(=O)CC2C)cc1[N+](=O)[O-] (stereo not shown) | CDK5 with p25 |  | 10 µM | 113% |
